Results published in ChEMBL document CHEMBL3259728, “Design, synthesis and biological evaluation of some novel substituted quinazolines as antitumor agents” (2014).

System: not listed separately
Assay: Growth inhibition of human HCT15 cells at 10 uM after 48 hrs by SRB assay
Type: functional
Conditions: HCT-15, 48 h, read-out: GI
Outline: (§1)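 NCI-60 primary one-dose screen run at the US NCI, with human tumour lines from nine cancer types. Compound added once at 10^-5 M, followed by 48 h incubation. End point was sulforhodamine B protein staining read spectrophotometrically. Result given as percent growth of treated cells against untreated controls, reported as % growth inhibition.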
`Cc1ccc(-c2nc3ccc(Cl)cc3c(=O)n2NC(=O)CNN)cc1` gave an inhibition of growth at 10 µM of 16%.

System: RPMI-8226
Assay: Growth inhibition of human RPMI8226 cells at 10 uM after 48 hrs by SRB assay
Type: functional
Conditions: RPMI-8226, 48 h, read-out: GI
Outline: as §1
`Cc1ccc(-c2nc3ccc(Cl)cc3c(=O)n2NC(=O)CNN)cc1` showed an inhibition of growth at 10 µM of 13%.

System: SK-MEL-2
Assay: Growth inhibition of human SK-MEL-2 cells at 10 uM after 48 hrs by SRB assay
Type: functional
Conditions: SK-MEL-2, 48 h, read-out: GI
Outline: as §1
Work on `Cc1ccc(-c2nc3ccc(Cl)cc3c(=O)n2NC(=O)CNN)cc1` yielded an inhibition of growth at 10 µM of under 10%.

System: NCI-H322M
Assay: Growth inhibition of human NCI-H322M cells at 10 uM after 48 hrs by SRB assay
Type: functional
Conditions: read-out: GI
Outline: as §1
In the case of `Cc1ccc(-c2nc3ccc(Cl)cc3c(=O)n2NC(=O)CNN)cc1`, the inhibition of growth at 10 µM was 29%.

System: not listed separately
Assay: Growth inhibition of human UACC62 cells at 10 uM after 48 hrs by SRB assay
Type: functional
Conditions: UACC-62, 48 h, read-out: GI
Outline: as §1
Work on `Cc1ccc(-c2nc3ccc(Cl)cc3c(=O)n2NC(=O)CNN)cc1` yielded an inhibition of growth at 10 µM of 18%.

System: SNB-75
Assay: Growth inhibition of human SNB75 cells at 10 uM after 48 hrs by SRB assay
Type: functional
Conditions: SNB-75, 48 h, read-out: GI
Outline: as §1
For `Cc1ccc(-c2nc3ccc(Cl)cc3c(=O)n2NC(=O)CNN)cc1`, the inhibition of growth at 10 µM was 25%.

System: not listed separately
Assay: Growth inhibition of human NCI-ADR-RES cells at 10 uM after 48 hrs by SRB assay
Type: functional
Conditions: read-out: GI
Outline: as §1
Molecule `Cc1ccc(-c2nc3ccc(Cl)cc3c(=O)n2NC(=O)CNN)cc1` has an inhibition of growth at 10 µM of 24%.

System: Malme-3M
Assay: Growth inhibition of human MALME-3M cells at 10 uM after 48 hrs by SRB assay
Type: functional
Conditions: read-out: GI
Outline: as §1
For `Cc1ccc(-c2nc3ccc(Cl)cc3c(=O)n2NC(=O)CNN)cc1`, the inhibition of growth at 10 µM was 14%.

System: T47D
Assay: Growth inhibition of human T47D cells at 10 uM after 48 hrs by SRB assay
Type: functional
Conditions: read-out: GI
Outline: as §1
Molecule `Cc1ccc(-c2nc3ccc(Cl)cc3c(=O)n2NC(=O)CNN)cc1` has an inhibition of growth at 10 µM of 52%.

System: NCI-H460
Assay: Growth inhibition of human NCI-H460 cells at 10 uM after 48 hrs by SRB assay
Type: functional
Conditions: NCI-H460, 48 h, read-out: GI
Outline: as §1
`Cc1ccc(-c2nc3ccc(Cl)cc3c(=O)n2NC(=O)CNN)cc1` showed an inhibition of growth at 10 µM of 49%.

System: SF-268
Assay: Growth inhibition of human SF268 cells at 10 uM after 48 hrs by SRB assay
Type: functional
Conditions: SF-268, 48 h, read-out: GI
Outline: as §1
`Cc1ccc(-c2nc3ccc(Cl)cc3c(=O)n2NC(=O)CNN)cc1` showed an inhibition of growth at 10 µM of 28%.

System: MDA-MB-468
Assay: Growth inhibition of human MDA-MB-468 cells assessed as cell growth at 10 uM after 48 hrs by SRB assay
Type: functional
Conditions: MDA-MB-468, 48 h, read-out: GI
Outline: as §1
`Cc1ccc(-c2nc3ccc(Cl)cc3c(=O)n2NC(=O)CNN)cc1` showed an inhibition of growth at 10 µM of under 10%.

System: K562
Assay: Growth inhibition of human K562 cells at 10 uM after 48 hrs by SRB assay
Type: functional
Conditions: K562, 48 h, read-out: GI
Outline: as §1
`Cc1ccc(-c2nc3ccc(Cl)cc3c(=O)n2NC(=O)CNN)cc1` gave an inhibition of growth at 10 µM of 11%.

System: HCT-116
Assay: Growth inhibition of human HCT116 cells at 10 uM after 48 hrs by SRB assay
Type: functional
Conditions: HCT-116, 48 h, read-out: GI
Outline: as §1
With `Cc1ccc(-c2nc3ccc(Cl)cc3c(=O)n2NC(=O)CNN)cc1` the inhibition of growth at 10 µM was 46%.

System: SK-MEL-5
Assay: Growth inhibition of human SK-MEL-5 cells at 10 uM after 48 hrs by SRB assay
Type: functional
Conditions: SK-MEL-5, 48 h, read-out: GI
Outline: as §1
With `Cc1ccc(-c2nc3ccc(Cl)cc3c(=O)n2NC(=O)CNN)cc1` the inhibition of growth at 10 µM was 11%.

System: not listed separately
Assay: Growth inhibition of human MOLT4 cells at 10 uM after 48 hrs by SRB assay
Type: functional
Conditions: MOLT-4, 48 h, read-out: GI
Outline: as §1
Work on `Cc1ccc(-c2nc3ccc(Cl)cc3c(=O)n2NC(=O)CNN)cc1` yielded an inhibition of growth at 10 µM of under 10%.

System: COLO 205
Assay: Growth inhibition of human COLO205 cells at 10 uM after 48 hrs by SRB assay
Type: functional
Conditions: COLO 205, 48 h, read-out: GI
Outline: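 NCI primary one-dose screen. A single concentration of 10^-5 M was added to the cell culture, followed by 48 h incubation and an SRB protein-dye endpoint read spectrophotometrically. Results are growth percentage relative to untreated control cells, reported as % growth inhibition.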
`Cc1ccc(-c2nc3ccc(Cl)cc3c(=O)n2NC(=O)CNN)cc1` showed an inhibition of growth at 10 µM of 28%.

System: SN12C
Assay: Growth inhibition of human SN12C cells at 10 uM after 48 hrs by SRB assay
Type: functional
Conditions: read-out: GI
Outline: as §1
With `Cc1ccc(-c2nc3ccc(Cl)cc3c(=O)n2NC(=O)CNN)cc1` the inhibition of growth at 10 µM was 33%.

System: SNB-19
Assay: Growth inhibition of human SNB19 cells at 10 uM after 48 hrs by SRB assay
Type: functional
Conditions: SNB-19, 48 h, read-out: GI
Outline: as §1
For `Cc1ccc(-c2nc3ccc(Cl)cc3c(=O)n2NC(=O)CNN)cc1`, the inhibition of growth at 10 µM was 22%.
